Measured values published in PubChem BioAssay AID1242 (PCMD, 2008).
Among all 120,000 compounds or so, about 20 (0.02%) were called active. This is one part of a sample in which actives are shown more often than they occur.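 How the source made its calls: active means inhibition above 30.3% in the primary screen of four-compound pools, then above 30% when the compound was retested; inconclusive means passed the primary limit but could not be retested; inactive means the rest.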

Experiment: Candida albicans biofilm persister killing – 4-compound mixtures, primary screen (AID 1242);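 further: compounds exposed to preformed 24 h biofilms for 48 h; 0% = untreated biofilm control and 100% = clotrimazole plus chlorhexidine kill blank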
Settings: C. albicans biofilm persisters + clotrimazole, fluorescence viability, primary screen in compound mixtures, stronger effect = higher value
Method in brief: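 Assay system: C. albicans biofilms / Medium: RPMI/MOPS medium, pH 7.0 / Schedule: biofilm formation 24 h, compound exposure 48 h, 37 °C / Measured by: Alamar Blue fluorescence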

[1] = measured here: individual compound retest, at 61 µM

**Q.** Which inhibition (at 7.6 µM unless noted) does the source give for `CCc1ccc(Nc2nnc(SCC(=O)c3ccc4c(c3)NC(=O)CO4)s2)cc1` here?
**A.** 10.2% (inactive)

**Q.** For `COc1ccc(C(=O)OCC(=O)NCC2CCCO2)cc1[N+](=O)[O-]` (centres undefined), which inhibition (at 7.6 µM unless noted) is on record?
**A.** 12.1% (inactive)

**Q.** With `CN(c1ccccc1)S(=O)(=O)c1cc(C(=O)OCC(=O)N2CCN(C(=O)c3ccco3)CC2)ccc1Cl` as the compound, how does the inhibition (at 7.6 µM unless noted) read?
**A.** 13.3% (inactive)

**Q.** With `COc1cc2c(cc1OC)CC1(CCCCC1)N=C2` as the compound, how does the inhibition (at 7.6 µM unless noted) read?
**A.** 4.41% (inactive)

**Q.** For `Cc1ccc(C2CC(c3cccc(NS(C)(=O)=O)c3)=NN2S(C)(=O)=O)cc1` (centres undefined), which inhibition (at 7.6 µM unless noted) is on record?
**A.** 16% (inactive)

**Q.** Which inhibition (at 7.6 µM unless noted) does the source give for `COCCC(=O)Nc1ccc2c(c1)CN(C(=O)CCOC)CC2` here?
**A.** 18% (inactive)

**Q.** Which inhibition (at 7.6 µM unless noted) does the source give for `CC(C)(C)c1cc(NC(=O)NN2CCOCC2)nn1-c1c(Cl)cc(Cl)cc1Cl` here?
**A.** 5.67% (inactive)

**Q.** Which inhibition (at 7.6 µM unless noted) does the source give for `C=CCOCCN(C)C1=NS(=O)(=O)c2ccccc21` here?
**A.** 3.65% (inactive)

**Q.** For `CN(C)S(=O)(=O)c1cccc(NC(=O)COC(=O)c2cc(=O)[nH]c(=O)[nH]2)c1`, which inhibition (at 7.6 µM unless noted) is on record?
**A.** 26.1% (inactive)

**Q.** For `CCOCCCN(C(=O)Cn1nnc(-c2ccc(OC)c(OC)c2)n1)C(CC)C(=O)NC1CCCC1` (centres undefined), which inhibition (at 7.6 µM unless noted) is on record?
**A.** 18.7% (inactive)

**Q.** With `Cc1cccc(N2CCN(c3ccc(C(N)=O)cc3[N+](=O)[O-])CC2)c1C` as the compound, how does the inhibition (at 7.6 µM unless noted) read?
**A.** 16.6% (inactive)

**Q.** With `CCOC(=O)C1CCN(CCC(=O)Nc2cccc(C)c2)CC1` as the compound, how does the inhibition (at 7.6 µM unless noted) read?
**A.** 9.47% (inactive)

**Q.** For `OCCC1CN(Cc2cccc(OC3CCCC3)c2)CCN1Cc1ccsc1` (centres undefined), which inhibition (at 7.6 µM unless noted) is on record?
**A.** 13.6% (inactive)

**Q.** Which inhibition (at 7.6 µM unless noted) does the source give for `CN(C)N(C)C(=O)C(O)(c1ccccc1)c1ccccc1` here?
**A.** 8.15% (inactive)

**Q.** With `CCOc1ccc(NS(=O)(=O)c2ccc(C)c(C(N)=O)c2)cc1` as the compound, how does the inhibition (at 7.6 µM unless noted) read?
**A.** 13.4% (inactive)

**Q.** Which inhibition (at 7.6 µM unless noted) does the source give for `CCC(C)(C)NC(=O)/C=C/c1cc(OC)c(OC)c(S(=O)(=O)N2CCc3ccccc32)c1` here?
**A.** 12.1% (inactive)

**Q.** With `Cc1ccc(S(=O)(=O)/N=C(/Nc2ccc3[nH]c(=O)[nH]c3c2)c2ccccc2)cc1` as the compound, how does the inhibition (at 7.6 µM unless noted) read?
**A.** 25.2% (inactive)

**Q.** With `CCCCN(CC)CCNC(=O)CCNC(=O)Cn1ccc2ccccc2c1=O` as the compound, how does the inhibition (at 7.6 µM unless noted) read?
**A.** 8.03% (inactive)

**Q.** For `CN(CC(O)COc1ccc(S(=O)(=O)N2CCOCC2)cc1Cl)C1CCCCC1` (centres undefined), which inhibition (at 7.6 µM unless noted) is on record?
**A.** 28.8% (inactive)

**Q.** For `Nc1nc(NCC2CCCO2)nc(Nc2ccccc2F)c1[N+](=O)[O-]` (centres undefined), which inhibition (at 7.6 µM unless noted) is on record?
**A.** 13.6% (inactive)

**Q.** Which inhibition (at 7.6 µM) does the source give for `Cn1nc(C(C)(C)C)c([N+](=O)[O-])c1C(N)=O` here?
**A.** 56.6% (inactive)

**Q.** What about the inhibition [1] of the same compound?
**A.** -53.4%

**Q.** Which inhibition (at 7.6 µM unless noted) does the source give for `O=C1N(c2ccccc2)C(=Nc2ccccc2)SC12CC2` here?
**A.** 16.8% (inactive)

**Q.** Which inhibition (at 7.6 µM unless noted) does the source give for `CCN(CC)CCN(C(=O)c1ccc(N2C(=O)CCC2=O)cc1)c1nc2cc3c(cc2s1)OCO3` here?
**A.** 4.15% (inactive)

**Q.** With `CCC(=O)NC(=S)Nc1ccc(NC(=O)c2ccco2)c(Cl)c1` as the compound, how does the inhibition (at 7.6 µM unless noted) read?
**A.** 2.96% (inactive)

**Q.** With `O=C(c1cccc([N+](=O)[O-])c1)N1CCN(C(=O)c2ccco2)CC1` as the compound, how does the inhibition (at 7.6 µM unless noted) read?
**A.** 0.32% (inactive)

**Q.** For `COC(=O)c1cccc(NS(C)(=O)=O)c1`, which inhibition (at 7.6 µM unless noted) is on record?
**A.** 13.2% (inactive)

**Q.** With `Cn1ccc(NC(=O)Nc2ccc(Cl)cc2)n1` as the compound, how does the inhibition (at 7.6 µM unless noted) read?
**A.** 16.2% (inactive)

**Q.** Which inhibition (at 7.6 µM unless noted) does the source give for `Cc1ccc(O)c(NC(=S)NC(=O)COc2ccc(Br)cc2)c1` here?
**A.** 9.22% (inactive)

**Q.** With `CCN(CC)C(=O)C(=O)Nc1cccc(Br)c1` as the compound, how does the inhibition (at 7.6 µM unless noted) read?
**A.** 10% (inactive)

**Q.** For `COc1ccccc1CNC(=O)CNC(=O)c1cn(-c2ccccc2OC)c(=O)c2ccccc12`, which inhibition (at 7.6 µM unless noted) is on record?
**A.** 24.6% (inactive)

**Q.** With `OCCC1CN(Cc2ccc(Oc3ncccn3)cc2)CCN1CCc1ccccc1` (centres undefined) as the compound, how does the inhibition (at 7.6 µM unless noted) read?
**A.** 23.9% (inactive)

**Q.** With `CC(NCc1nc2ccccc2n1C)C12CC3CC(CC(C3)C1)C2` (centres undefined) as the compound, how does the inhibition (at 7.6 µM) read?
**A.** 63.4% (inactive)

**Q.** And the inhibition [1]?
**A.** 0.64%

**Q.** Which inhibition (at 7.6 µM unless noted) does the source give for `O=C(NC(=S)Nc1ccc(S(=O)(=O)Nc2ncccn2)cc1)c1cccc(Br)c1` here?
**A.** 20.2% (inactive)

**Q.** Which inhibition (at 7.6 µM unless noted) does the source give for `Nc1c(N(CCO)C(=O)C2CCCCC2)c(=O)[nH]c(=O)n1Cc1ccccc1` here?
**A.** 4.09% (inactive)

**Q.** For `Cc1cc(C)c(C)c(S(=O)(=O)N[C@@H](C)C(=O)OC(C)C(=O)NC(N)=O)c1C` (some centres undefined), which inhibition (at 7.6 µM unless noted) is on record?
**A.** 14.7% (inactive)

**Q.** Which inhibition (at 7.6 µM unless noted) does the source give for `Cc1ccc(S(=O)(=O)/N=C(\N)c2ccc(F)cc2)cc1` here?
**A.** 3.79% (inactive)

**Q.** Which inhibition (at 7.6 µM unless noted) does the source give for `O=C(OCc1ccc([N+](=O)[O-])cc1)c1ccccn1` here?
**A.** 15% (inactive)

**Q.** For `Cc1cc(C)n(-c2ccc(C(=O)O)cc2[N+](=O)[O-])n1`, which inhibition (at 7.6 µM unless noted) is on record?
**A.** 2.45% (inactive)

**Q.** Which inhibition (at 7.6 µM unless noted) does the source give for `COc1cc(N/C=C2\CC(=O)NC(C)=C2C#N)cc(OC)c1OC` here?
**A.** 14.1% (inactive)

**Q.** For `O=C(Nc1ccc(F)cc1)N1CCCC(c2nc3c(nnn3Cc3ccccc3Cl)c(=O)[nH]2)C1` (centres undefined), which inhibition (at 7.6 µM unless noted) is on record?
**A.** 11.9% (inactive)

**Q.** Which inhibition (at 7.6 µM unless noted) does the source give for `NC(=O)Cc1nc2scc(-c3ccc(Cl)cc3)c2c(=O)[nH]1` here?
**A.** 4.85% (inactive)

**Q.** With `CC(=O)Nc1ccc(OCC(=O)NCc2ccc(C)cc2)cc1` as the compound, how does the inhibition (at 7.6 µM unless noted) read?
**A.** 10.5% (inactive)

**Q.** With `COc1ccc(C2NC(=S)NC3=C2CCc2ccccc23)cc1OC` (centres undefined) as the compound, how does the inhibition (at 7.6 µM unless noted) read?
**A.** 18.9% (inactive)

**Q.** Which inhibition (at 7.6 µM unless noted) does the source give for `COc1ccc(Cl)cc1CSc1ncn[nH]1` here?
**A.** 13.5% (inactive)

**Q.** For `COc1cccc(-n2c(=S)sc3c(=O)n(-c4ccccc4OC)c(SCC4OCCO4)nc32)c1`, which inhibition (at 7.6 µM unless noted) is on record?
**A.** 28.1% (inactive)

**Q.** Which inhibition (at 7.6 µM unless noted) does the source give for `OC1CCCN(c2ncnc3c2nnn3Cc2c(F)cccc2Cl)C1` (centres undefined) here?
**A.** 19.6% (inactive)

**Q.** Which inhibition (at 7.6 µM unless noted) does the source give for `Cc1cnc(C(=O)OCC(=O)N2CCc3ccccc32)cn1` here?
**A.** -4.77% (inactive)

**Q.** For `COCCn1c(C)cc(C(=O)CSc2nc3ccccc3c(=O)n2C(C)COC)c1C` (centres undefined), which inhibition (at 7.6 µM unless noted) is on record?
**A.** 8.22% (inactive)

**Q.** Which inhibition (at 7.6 µM unless noted) does the source give for `Cc1nc(CNS(=O)(=O)c2cc([N+](=O)[O-])ccc2C)cs1` here?
**A.** 22.4% (inactive)

**Q.** With `CCCCCCCC(=O)OC(CN1CCCCCC1)CN1CCCC1=O` (centres undefined) as the compound, how does the inhibition (at 7.6 µM unless noted) read?
**A.** 0.73% (inactive)

**Q.** For `COc1ccccc1N1CCN(C(=O)CSc2ncnc3c2cnn3-c2ccc(C)c(C)c2)CC1`, which inhibition (at 7.6 µM unless noted) is on record?
**A.** 19.7% (inactive)

**Q.** Which inhibition (at 7.6 µM unless noted) does the source give for `CCOc1cc(C2C(C(=O)OC(C)C)=C(C)NC3=C2C(=O)CCC3)cc([N+](=O)[O-])c1O` (centres undefined) here?
**A.** 16.6% (inactive)
